# Experimental data taken from ChEMBL document CHEMBL1138764, “Resistance-modifying agents. 11.(1) Pyrimido[5,4-d]pyrimidine modulators of antitumor drug activity. Synthesis and structure-activity relationships for nucleoside transport inhibition and binding to alpha1-acid glycoprotein” (J Med Chem, 2004).
# Where “and” joins values, the source holds several entries; their conditions need not be identical. Equal values may be shown once. Calls of active or inactive are those of the source. No cut-off for these calls is given here.
# Columns and labels:
# L1210 [1] = experiment: Inhibition of [3H]thymidine uptake in L1210 cells at 1 uM; type: functional; conditions: Mus musculus
# Summary of the method: (§1)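 ³H-thymidine uptake into L1210 leukaemia cells measured by a modified rapid-mixing technique with inhibitor-stop. Values are mean ± SD of three or more separate determinations. IC50 is interpolated from concentration–inhibition curves.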
# L1210 [2] = experiment: Inhibition of [3H]thymidine uptake in L1210 cells at 10 uM; type: functional; conditions: Mus musculus; summary of the method: as §1
# L1210 [3] = experiment: Inhibition of [3H]thymidine uptake in L1210 cells; type: functional, cell-based; conditions: Mus musculus; summary of the method: as §1
# L1210 [4] = experiment: Tested for the reduction in inhibition of [3H]thymidine uptake in L1210 cells in the presence of 5 mg/mL human AGP; type: functional, Mus musculus
# Summary of the method: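 Rapid-mixing, inhibitor-stop ³H-thymidine uptake into L1210 leukaemia cells run with 5 mg/mL human AGP present. Values are mean ± SD of three or more separate determinations. Significance of the difference from inhibition without AGP is taken at p ≤ 0.05.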
Structure (SMILES),inhibition at 1 µM (L1210 [1]) [%],inhibition at 10 µM (L1210 [2]) [%],IC50 (L1210 [3]) [nM],Reduction (L1210 [4]),inhibition (L1210 [2])
OCCN(CCO)c1nc(N2CCc3ccccc3C2)c2nc(N(CCO)CCO)nc(N3CCc4ccccc4C3)c2n1,72,100,720,31%,–
COc1ccc(CN(C)c2nc(OCCCO)nc3c(N(C)Cc4ccc(OC)c(OC)c4)nc(OCCCO)nc23)cc1OC,54,–,750,–,–
c1ccc(CNc2ncnc3c(NCc4ccccc4)ncnc23)cc1,–,40,–,–,–
CC(C)Oc1nc(N2CCCCC2)c2nc(OC(C)C)nc(N3CCCCC3)c2n1,–,23,–,–,–
CN(Cc1ccccc1)c1nc(OCCCO)nc2c(N(C)Cc3ccccc3)nc(OCCCO)nc12,52,77,1400,–,–
COCCOc1nc(N(Cc2ccccc2)Cc2ccccc2)c2nc(OCCOC)nc(N(Cc3ccccc3)Cc3ccccc3)c2n1,9,15,–,–,–
COCCN(CCOC)c1nc(N2CCCCC2)c2nc(N(CCOC)CCOC)nc(N3CCCCC3)c2n1,29,86,2070,50%,–
COC[C@H](COc1nc(N2CCCCC2)c2nc(OC[C@H](COC)OC)nc(N3CCCCC3)c2n1)OC,–,100,–,–,–
COCCOc1nc(N2CCCCC2)c2nc(OCCOC)nc(N3CCCCC3)c2n1,20,63,4600,–,–
CC(O)CNc1nc(NCc2ccccc2)c2nc(NCC(C)O)nc(NCc3ccccc3)c2n1 (configuration not stated),33,84,3000,–,–
OCCN(CCO)c1nc(N2CCCCC2)c2nc(N(CCO)CCO)nc(N3CCCCC3)c2n1 [DIPYRIDAMOLE],–,–,340,87% and 96%,–
CCCOc1nc(N(C)Cc2ccccc2)c2nc(OCCC)nc(N(C)Cc3ccccc3)c2n1,–,8,–,–,–
OCCOc1nc(N2CCCCC2)c2nc(OCCO)nc(N3CCCCC3)c2n1,13,–,6300,–,–
CCN(CC)c1nc(N2CCCCC2)c2nc(N(CC)CC)nc(N3CCCCC3)c2n1,–,–,–,–,inactive
OCCN(CCO)c1nc(NCc2ccc(Cl)cc2)c2nc(N(CCO)CCO)nc(NCc3ccc(Cl)cc3)c2n1,53,92,1100,–,–
CCC(C)COc1nc(N2CCCCC2)c2nc(OCC(C)CC)nc(N3CCCCC3)c2n1 (configuration not stated),–,–,–,–,inactive
COc1ccc(CNc2nc(OCCCO)nc3c(NCc4ccc(OC)cc4)nc(OCCCO)nc23)cc1,63,–,460,21%,–
OCCCOc1nc(N2CCCCC2)c2nc(OCCCO)nc(N3CCCCC3)c2n1,35,76,–,–,–
OCCN(CCO)c1nc(N2CCCCC2)nc2c(N(CCO)CCO)nc(N3CCCCC3)nc12,34,74,–,–,–
OCCNc1nc(NCc2ccccc2)c2nc(NCCO)nc(NCc3ccccc3)c2n1,46,–,750,–,–
COCCOc1nc(N(C)Cc2ccccc2)c2nc(OCCOC)nc(N(C)Cc3ccccc3)c2n1,17,68,3800,–,–
COc1ccc(CNc2nc(OC[C@@H](C)O)nc3c(NCc4ccc(OC)cc4)nc(OC[C@H](C)O)nc23)cc1,68,–,–,–,–
COCCOc1nc(NCc2ccccc2)c2nc(OCCOC)nc(NCc3ccccc3)c2n1,31,78,2400,–,–
OCCN(CCO)c1nc(N2CCCC(O)C2)c2nc(N(CCO)CCO)nc(N3CCCC(O)C3)c2n1 (configuration not stated),28,50,2600,–,–
COc1ccc(CN(C)c2nc(NCCO)nc3c(N(C)Cc4ccc(OC)c(OC)c4)nc(NCCO)nc23)cc1OC,57,84,–,–,–
OCCN(CCO)c1nc(NCc2ccc(C(F)(F)F)cc2)c2nc(N(CCO)CCO)nc(NCc3ccc(C(F)(F)F)cc3)c2n1,32,60,–,–,–
